Results collected from several papers.
Each line is one published result; the experiments were not run side by side. In brackets after ≈: the same amount, converted by molar mass.

CN1CCN(c2ccc(-c3ccc4nncc(Nc5cnccn5)c4c3)cc2)CC1 — EC50 (Leishmania major; parasite growth; intracellular, amastigote): > 13 µM
CC(=O)NC[C@H]1CN(c2ccc(N3CCOCC3)c(F)c2)C(=O)O1 — MIC90 (Enterococcus faecalis; microbial growth, broth dilution; clinical isolate): 1 µg/mL (≈ 2.96 µM)
COc1ccc(Nc2cnnc3cc(-c4cnc(N5CCCN(C)CC5)nc4)ccc23)cc1Cl — EC50 (Leishmania major; parasite growth; intracellular, amastigote): > 2.1 µM
C/C(=N\C(=N)/N=C(\C)c1c(O)c2ccccc2oc1=O)c1c(O)c2ccccc2oc1=O — MIC (Aspergillus glaucus; microbial growth, broth dilution; 48 h): 125 µg/mL
CNC(=S)NN=Cc1ccc(OC)c(OC)c1 — IC50 (Leishmania major; parasite growth; J774.A1; 72 h, intracellular, amastigote): 60 µM
C=C[C@]1(C)C[C@@H](OC(=O)CS[C@@H]2C[C@H]3CC[C@@H](C2)N3C)[C@]2(C)[C@H](C)CC[C@]3(CCC(=O)[C@H]32)[C@@H](C)[C@@H]1O — MIC (Enterococcus faecalis; microbial growth, agar dilution; ATCC29212): 128 µg/mL
COc1ccc(Nc2cnnc3ccc(-c4cnc(N5CCN(C)CC5)nc4)cc23)cc1Cl — EC50 (Leishmania major; parasite growth; intracellular, amastigote): > 22 µM
CNC(=S)NN=Cc1ccc(OC)cc1 — IC50 (Leishmania major; parasite growth, MTT; 72 h, promastigote): 26.7 µM
CN1CCCN(c2ncc(-c3ccc4nncc(Nc5cnccn5)c4c3)cn2)CC1 — EC50 (Leishmania major; parasite growth; intracellular, amastigote): > 24 µM
CNC(=S)NN=Cc1ccc(F)cc1 — IC50 (Leishmania major; parasite growth; J774.A1; 72 h, intracellular, amastigote): 319 µM
Cc1ccc(Nc2cnnc3ccc(-c4ccc(N5CCCN(C)CC5)cc4)cc23)cn1 — EC50 (Leishmania major; parasite growth; intracellular, amastigote): > 4.7 µM
Cc1c2c(nn1C)CSCc1cc(n(C)n1)CSc1cc(c3ccccc3c1)OCCCc1c(C(=O)O)n(C)c3c-2c(Cl)ccc13 — MIC50 (Enterococcus faecalis; microbial growth, broth dilution; clinical isolate): 25 µM
CCCCCCCCN=c1ccn(CCCCCCCCCCn2ccc(=NCCCCCCCC)cc2)cc1 — MIC (Enterococcus faecalis; microbial growth): 0.5 µM
S=C(NN=Cc1ccc(Br)cc1)Nc1cccnc1 — IC50 (Leishmania major; parasite growth, MTT; 72 h, promastigote): 891 µM
COc1c(N2C[C@@H]3CCCN[C@@H]3C2)c(F)cc2c(=O)c(C(=O)O)cn(C3CC3)c12 — MIC90 (Enterococcus faecalis; microbial growth, broth dilution; clinical isolate): 1 µg/mL (≈ 2.49 µM)
OC(Cn1cncn1)(Cn1cncn1)c1ccc(F)cc1F — MIC (Aspergillus fumigatus; microbial growth, broth dilution; AF293; 48 h): > 64 µg/mL
CNC(=S)NN=Cc1ccc(C)cc1 — IC50 (Leishmania major; parasite growth, MTT; 72 h, promastigote): 938 µM
OC(Cn1cncn1)(Cn1cncn1)c1ccc(F)cc1F — MIC (Aspergillus fumigatus; microbial growth, broth dilution): 4 µg/mL
C/C(=N\C(=O)/N=C(\C)c1c(O)c2ccccc2oc1=O)c1c(O)c2ccccc2oc1=O — MIC (Aspergillus glaucus; microbial growth, broth dilution; 48 h): 62.5 µg/mL
CC[C@H]1OC(=O)[C@H](C)[C@@H](O[C@H]2C[C@@](C)(OC)[C@@H](O)[C@H](C)O2)[C@H](C)[C@@H](O[C@@H]2O[C@H](C)C[C@H](N(C)C)[C@H]2O)[C@](C)(O)C[C@@H](C)/C(=N\OCOCCOC)[C@H](C)[C@@H](O)[C@]1(C)O — MIC50 (Enterococcus faecalis; microbial growth; clinical isolate): > 128 µg/mL
CC1(C)S[C@@H]2[C@H](NC(=O)[C@H](N)c3ccccc3)C(=O)N2[C@H]1C(=O)O — MIC (Enterococcus faecalis; microbial growth, broth dilution; ATCC19433; 12 h): 0.5 µg/mL
CC1(C)S[C@@H]2[C@H](NC(=O)[C@H](N)c3ccccc3)C(=O)N2[C@H]1C(=O)O — MIC90 (Enterococcus faecalis; microbial growth; clinical isolate): > 128 µg/mL
CN1CCN(c2ccc(-c3ccc4nncc(Nc5ncccn5)c4c3)cc2)CC1 — EC50 (Leishmania major; parasite growth; intracellular, amastigote): > 2.5 µM
COc1ccc(C=NNC(=S)Nc2cccnc2)cc1OC — IC50 (Leishmania major; parasite growth; J774.A1; 72 h, intracellular, amastigote): 886 µM
COc1ccc(Nc2cnnc3ccc(-c4ccc(N5CCN(C)CC5)cc4)cc23)cc1Cl — EC50 (Leishmania major; parasite growth; intracellular, amastigote): > 22 µM
C/C(=N\CCNCCNCC/N=C(\C)c1c(O)c2ccccc2oc1=O)c1c(O)c2ccccc2oc1=O — MIC (Aspergillus glaucus; microbial growth, broth dilution; 48 h): 125 µg/mL
CN[C@H](CC(C)C)C(=O)N[C@H]1C(=O)N[C@@H](CC(N)=O)C(=O)N[C@H]2C(=O)N[C@H]3C(=O)N[C@H](C(=O)N[C@H](C(=O)O)c4cc(O)cc(O)c4-c4cc3ccc4O)[C@H](O)c3ccc(c(Cl)c3)Oc3cc2cc(c3O[C@@H]2O[C@H](CO)[C@@H](O)[C@H](O)[C@H]2O[C@H]2C[C@](C)(N)[C@H](O)[C@H](C)O2)Oc2ccc(cc2Cl)[C@H]1O — MIC90 (Enterococcus faecalis; microbial growth, broth dilution; clinical isolate): 2 µg/mL (≈ 1.38 µM)
C/C(=N\CCNCC/N=C(\C)c1c(O)c2ccccc2oc1=O)c1c(O)c2ccccc2oc1=O — MIC (Aspergillus glaucus; microbial growth, broth dilution; 48 h): 31.2 µg/mL
COc1ccc(C=NNC(=S)Nc2cccnc2)cc1 — IC50 (Leishmania major; parasite growth; J774.A1; 72 h, intracellular, amastigote): 892 µM
CN1CCN(c2ncc(-c3ccc4c(Nc5ncccn5)cnnc4c3)cn2)CC1 — EC50 (Leishmania major; parasite growth; intracellular, amastigote): > 25 µM
CNC(=S)NN=Cc1ccc([N+](=O)[O-])cc1 — IC50 (Leishmania major; parasite growth; J774.A1; 72 h, intracellular, amastigote): 177 µM
CC(=O)N1CCN(c2ccc(OCC3COC(Cn4ccnc4)(c4ccc(Cl)cc4Cl)O3)cc2)CC1 (centres unmarked) — MIC (Aspergillus glaucus; microbial growth, broth dilution; 48 h): 7.8 µg/mL
